# Legend:
# [1] = tested on: BT-474; assay: Cytotoxicity against human BT474 cells assessed as decrease in cell viability after 72 hrs by MTS assay; format: functional, cell-based; settings: BT-474, 72 h
# How it was run: (§1)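 Cell proliferation assay using the MTS reagent. Compounds were tested as a dilution series, and EC50 values were derived from the concentration–response data.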
# [2] = tested on: SK-OV-3; assay: Cytotoxicity against human SKOV3 cells assessed as decrease in cell viability after 72 hrs by MTS assay; format: functional, cell-based; settings: SK-OV-3, 72 h; how it was run: as §1
# [3] = tested on: PANC-1; assay: Cytotoxicity against human PANC1 cells assessed as decrease in cell viability after 72 hrs by MTS assay; format: functional, cell-based; settings: PANC-1, 72 h; how it was run: as §1
# [4] = tested on: HCT-116; assay: Cytotoxicity against human HCT116 cells assessed as decrease in cell viability after 72 hrs by MTS assay; format: functional, cell-based; settings: HCT-116, 72 h; how it was run: as §1
# [5] = tested on: HepG2; assay: Cytotoxicity against human HepG2 cells assessed as decrease in cell viability after 72 hrs by MTS assay; format: functional, cell-based; settings: HepG2, 72 h; how it was run: as §1
# [6] = tested on: DU-145; assay: Cytotoxicity against human DU145 cells assessed as decrease in cell viability after 72 hrs by MTS assay; format: functional, cell-based; settings: DU-145, 72 h; how it was run: as §1
# [7] = tested on: HT-1080; assay: Cytotoxicity against human HT1080 cells assessed as decrease in cell viability after 72 hrs by MTS assay; format: functional, cell-based; settings: HT-1080, 72 h; how it was run: as §1
# [8] = tested on: MES-SA; assay: Cytotoxicity against human MESSA cells assessed as decrease in cell viability after 72 hrs by MTS assay; format: functional, cell-based; how it was run: as §1
# [9] = tested on: MES-SA/Dx5; assay: Cytotoxicity against human MES-SA/Dx5 cells assessed as decrease in cell viability after 72 hrs by MTS assay; format: functional, cell-based; settings: MES-SA/Dx5, 72 h; how it was run: as §1
# [10] = tested on: 786-0; assay: Cytotoxicity against human 786-O cells assessed as decrease in cell viability after 72 hrs by MTS assay; format: functional, cell-based; settings: 786-0, 72 h; how it was run: as §1
# [11] = tested on: Daudi; assay: Cytotoxicity against human Daudi cells assessed as decrease in cell viability after 72 hrs by MTS assay; format: functional, cell-based; how it was run: as §1
# [12] = tested on: THP-1; assay: Cytotoxicity against human THP1 cells assessed as decrease in cell viability after 72 hrs by MTS assay; format: functional, cell-based; settings: THP-1, 72 h; how it was run: as §1
# [13] = tested on: HeLa; assay: Cytotoxicity against human HeLa cells assessed as decrease in cell viability after 72 hrs by MTS assay; format: functional, cell-based; how it was run: as §1
# [14] = tested on: MCF7; assay: Cytotoxicity against human MCF7 cells assessed as decrease in cell viability after 72 hrs by MTS assay; format: functional, cell-based; settings: MCF7, 72 h; how it was run: as §1
# [15] = tested on: BXPC-3; assay: Cytotoxicity against human BxPC3 cells assessed as decrease in cell viability after 72 hrs by MTS assay; format: functional, cell-based; settings: BXPC-3, 72 h; how it was run: as §1
# [16] = tested on: LoVo; assay: Cytotoxicity against human LoVo cells assessed as decrease in cell viability after 72 hrs by MTS assay; format: functional, cell-based; how it was run: as §1
# [17] = Cytotoxicity against human LOX cells assessed as decrease in cell viability after 72 hrs by MTS assay; format: functional, cell-based; how it was run: as §1
# [18] = tested on: U-87 MG; assay: Cytotoxicity against human U87MG cells assessed as decrease in cell viability after 72 hrs by MTS assay; format: functional, cell-based, U-87MG ATCC; how it was run: as §1
# [19] = tested on: NCI-N87; assay: Cytotoxicity against human NCI-N87 cells assessed as decrease in cell viability after 72 hrs by MTS assay; format: functional, cell-based; settings: NCI-N87, 72 h; how it was run: as §1
# [20] = tested on: A549; assay: Cytotoxicity against human A549 cells assessed as decrease in cell viability after 72 hrs by MTS assay; format: functional, cell-based; settings: A549, 72 h; how it was run: as §1
# [21] = tested on: NCI-H1975; assay: Cytotoxicity against human NCI-H1975 cells assessed as decrease in cell viability after 72 hrs by MTS assay; format: functional, cell-based; settings: NCI-H1975, 72 h; how it was run: as §1
# [22] = tested on: MV4-11; assay: Cytotoxicity against human MV411 cells assessed as decrease in cell viability after 72 hrs by MTS assay; format: functional, cell-based; settings: MV4-11, 72 h; how it was run: as §1
# [23] = tested on: MDA-MB-468; assay: Cytotoxicity against human MDA-MB-468 cells assessed as decrease in cell viability after 72 hrs by MTS assay; format: functional, cell-based; settings: MDA-MB-468, 72 h; how it was run: as §1
# [24] = tested on: HUVEC; assay: Cytotoxicity against human HUVEC cells assessed as decrease in cell viability after 72 hrs by MTS assay; format: cell-based; how it was run: as §1
# [25] = tested on: MRC5; assay: Cytotoxicity against human MRC5 cells assessed as decrease in cell viability after 72 hrs by MTS assay; format: cell-based; settings: MRC5, 72 h; how it was run: as §1
# [26] = tested on: H22; assay: Cytotoxicity against mouse H22 cells assessed as decrease in cell viability after 72 hrs by MTS assay; format: functional, cell-based; settings: H22, 72 h; how it was run: as §1
# [27] = tested on: CCRF S-180; assay: Cytotoxicity against mouse S180 cells assessed as decrease in cell viability after 72 hrs by MTS assay; format: functional, cell-based; settings: CCRF S-180, 72 h; how it was run: as §1
structure (smiles),measurement,setting,value
CC1(C)[C@@H](OC(N)=O)[C@H]2O[C@H]2[C@]2(C=O)[C@H]3CC[C@]4(C)[C@@H](c5ccc(=O)oc5)[C@@H](Cl)C[C@]4(O)C3=CC[C@@H]12,EC50,[1],3.9 nM
same,EC50,[2],6.1 nM
same,EC50,[3],2.4 nM
same,EC50,[4],5.9 nM
same,EC50,[5],3.2 nM
same,EC50,[6],7.2 nM
same,EC50,[7],5.4 nM
same,EC50,[8],7.4 nM
same,EC50,[9],5.7 nM
same,EC50,[10],2.6 nM
same,EC50,[11],2.8 nM
same,EC50,[12],4.1 nM
same,EC50,[13],5.1 nM
same,EC50,[14],15 nM
same,EC50,[15],5.5 nM
same,EC50,[16],6 nM
same,EC50,[17],3.2 nM
same,EC50,[18],6.4 nM
same,EC50,[19],6.3 nM
same,EC50,[20],3.8 nM
same,EC50,[21],4.9 nM
same,EC50,[22],6.4 nM
same,EC50,[23],8.4 nM
same,EC50,[24],7.7 nM
same,EC50,[25],2.7 nM
same,EC50,[26],2400 nM
same,EC50,[27],> 20000 nM
